From ChEMBL document CHEMBL3392997, “Interconversion of Functional Activity by Minor Structural Alterations in Nonpeptide AT2 Receptor Ligands” (ACS Med Chem Lett, 2015) come the findings set out here.

Experiment [1] in a line: Binding affinity to AT2 receptor (unknown origin).
In experiment [2] the target is T1, Type-2 angiotensin II receptor (Homo sapiens) (UniProt P50052).
T1 sequence (whole entry): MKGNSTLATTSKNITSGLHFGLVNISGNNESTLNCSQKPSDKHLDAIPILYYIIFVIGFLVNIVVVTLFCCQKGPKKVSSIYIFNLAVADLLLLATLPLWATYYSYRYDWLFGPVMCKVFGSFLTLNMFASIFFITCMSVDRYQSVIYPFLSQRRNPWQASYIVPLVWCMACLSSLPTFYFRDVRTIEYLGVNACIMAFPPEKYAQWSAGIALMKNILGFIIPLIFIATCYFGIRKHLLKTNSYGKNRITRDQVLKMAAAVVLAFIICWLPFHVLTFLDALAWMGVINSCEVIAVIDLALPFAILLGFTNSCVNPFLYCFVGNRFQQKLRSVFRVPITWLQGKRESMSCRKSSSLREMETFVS
Kind of experiment: Agonist activity at AT2 receptor (unknown origin) expressed in NG108-15 cells assessed as induction of neurite outgrowth at 100 nM after 3 days by phase contrast microscopy. It counts as cell-based. The essentials:
(§1)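 Undifferentiated NG108-15 cells were plated at 3.6×10^4 cells per 35 mm dish and cultured 3 days with agent alone, or with 10 μM PD 123,319 or 100 nM Ang II. Phase-contrast micrographs were taken. A cell with at least one neurite longer than its cell body scored positive, expressed as percent of total cells counted (at least 400). Two-way ANOVA.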

Experiment [3] deals with T1, Type-2 angiotensin II receptor (Homo sapiens). The experiment in a line: Agonist activity at AT2 receptor (unknown origin) expressed in NG108-15 cells assessed as induction of neurite outgrowth at 10 nM after 3 days by phase contrast microscopy. It counts as cell-based. Put shortly: as §1
Experiment [4] has the same target. The experiment in a line: Antagonist activity against AT2 receptor (unknown origin) expressed in NG108-15 cells assessed as reduction in angiotension-2-induced neurite outgrowth at 10 nM after 3 days by phase contrast microscopy. It counts as cell-based. Put shortly:
as §1

The target is the same in experiment [5]. To be noted: NG108-15, 10 uM.
Experiment [6] has the same target. The experiment in a line: Agonist activity at AT2 receptor (unknown origin) expressed in NG108-15 cells assessed as induction of neurite outgrowth at 10 nM after 3 days in presence of 10 uM AT2 receptor antagonist PD 123,319 by phase contrast microscopy. It is filed as cell-based. The essentials:
as §1

Experiment [7] deals with T2, Type-1 angiotensin II receptor A (Rattus norvegicus, UniProt P25095).
T2 sequence (P25095 whole entry): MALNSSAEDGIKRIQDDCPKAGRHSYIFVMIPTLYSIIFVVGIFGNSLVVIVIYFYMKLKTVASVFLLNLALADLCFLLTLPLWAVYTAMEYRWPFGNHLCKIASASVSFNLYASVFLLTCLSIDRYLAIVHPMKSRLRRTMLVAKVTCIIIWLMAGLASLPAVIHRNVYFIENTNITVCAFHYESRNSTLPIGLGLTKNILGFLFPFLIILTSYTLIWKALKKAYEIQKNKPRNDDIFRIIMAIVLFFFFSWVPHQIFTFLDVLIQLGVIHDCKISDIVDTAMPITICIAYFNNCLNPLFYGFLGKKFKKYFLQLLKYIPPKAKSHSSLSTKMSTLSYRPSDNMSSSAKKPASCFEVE
The experiment in a line: Displacement of [125I]-Ang II from AT1 receptor in rat liver membranes after 2 hrs by gamma-counting method. It counts as cell membranes, Membrane.

Experiment [8] has as its target T3, Type-1 angiotensin II receptor (Homo sapiens, UniProt P30556).
T3 sequence (P30556 whole entry): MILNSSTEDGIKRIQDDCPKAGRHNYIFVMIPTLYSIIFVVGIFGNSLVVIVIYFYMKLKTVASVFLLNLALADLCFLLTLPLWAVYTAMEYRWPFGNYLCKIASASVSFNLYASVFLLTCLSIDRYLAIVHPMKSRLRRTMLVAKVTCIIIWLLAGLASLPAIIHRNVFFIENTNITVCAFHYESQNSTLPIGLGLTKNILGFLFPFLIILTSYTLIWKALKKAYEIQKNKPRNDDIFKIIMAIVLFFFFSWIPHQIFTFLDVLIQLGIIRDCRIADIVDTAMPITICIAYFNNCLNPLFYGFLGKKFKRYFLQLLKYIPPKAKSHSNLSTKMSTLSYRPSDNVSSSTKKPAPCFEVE
Kind of experiment: Displacement of [125I]-[Sar1,Leu8]angiotensin II from human AT1 receptor expressed in african green monkey COS7 cells. It counts as cell-based, COS-7. In general terms: Displacement assays read how much labelled ligand stays bound in the presence of the test substance.

The source made the active and inactive calls. No cut-off for these calls is given here.

As usually defined, the IC50 is the concentration needed to halve the response being measured. As to `CCCCOC(=O)NS(=O)(=O)c1ccc(CCC)cc1-c1ccc(Cn2c(CC)nc3c(C)cc(C)nc32)cc1`, in experiment [1], the IC50 is 4.2 nM. As for `CCCCOC(=O)NS(=O)(=O)c1ccc(CC(C)C)cc1-c1cccc(Cn2ccnc2)c1`, the outcome in experiment [2] and in experiment [3] was inactive. The inhibition result in experiment [4] is “Active”. As to `Cc1cc(Cn2cnc3c2C[C@@H](C(=O)O)N(C(=O)C(c2ccccc2)c2ccccc2)C3)ccc1N(C)C`, in experiment [5], the inhibition entry is “Active”.

On to `CCCCOC(=O)NS(=O)(=O)c1ccc(CC(C)C)cc1-c1ccc(Cn2ccnc2)cc1`, for which, in experiment [3], the result was Active. Also, the result in experiment [6] was inactive. One may read the Ki as a dissociation constant, usually derived from enzyme kinetics or from competition with a known ligand. In experiment [7], `CCCCOC(=O)NS(=O)(=O)c1sc(CC(C)C)cc1-c1ccc(Cn2ccnc2)cc1` [BULOXIBUTID] showed a Ki of over 10000 nM.

Take `CCCCOC(=O)NS(=O)(=O)c1cc(CC(C)C)ccc1-c1ccc(Cn2ccnc2)cc1`: the outcome in experiment [3] was Active. Moreover, the outcome in experiment [6] was inactive. The matching figures for `CCCCOC(=O)NS(=O)(=O)c1cc(CC(C)C)ccc1-c1cccc(Cn2ccnc2)c1`: “Active” and “inactive”. On to `CCCCOC(=O)NS(=O)(=O)c1ccc(CC(C)C)cc1-c1ccc(Cn2c(CC)nc3c(C)cc(C)nc32)cc1`, for which the IC50 in experiment [1] was found to be 0.7 nM; in experiment [8], 2.1 nM.
